Assay results as given in ChEMBL document CHEMBL4732020, “The modulatory role of sulfated and non-sulfated small molecule heparan sulfate-glycomimetics in endothelial dysfunction: absolute structural clarification, molecular docking and simulated dynamics, SAR analyses and ADMET studies” (RSC Med Chem, 2021).

Experiments:
HepG2 [1] = assay: Antioxidant activity in human HepG2 cells assessed as decrease in FFA-induced NADPH oxidase activity by lucigenin-enhanced chemiluminescence based scintillation counting method relative to control; format: functional
In short: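 HepG2 cells given FFA-BSA (palmitate 100 µmol/L) with glycomimetics 1 µmol/L for 3 h, or 12 h pretreatment then 3 h palmitate. Homogenized in 20 mmol/L H2KPO4/1 mmol/L EDTA with protease inhibitors. 50 µg protein with NADPH 100 µmol/L and lucigenin 5 µmol/L; luminescence over 200 s. Basal activity subtracted; expressed as RLU/min/µg protein.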

HepG2 [2] = assay: Antioxidant activity in human HepG2 cells assessed as decrease in FFA-induced oxidatively stress by measuring NO production using DAF-2 by H2DCFDA dye based fluorescence assay relative to control; format: functional; set-up: concentration or dose not given beside the values
In short: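 Palmitate (100 µmol/L)-BSA stressed HepG2 with glycomimetics 1 µmol/L (3 h co-treatment or 12 h pretreatment). For NO: L-arginine 100 µmol/L for 5 min at 37 °C, DAF-2 0.1 µmol/L for 2 min, then A23187 for 30 min; ex 485/em 540 nm, autofluorescence subtracted. L-NAME 100 µmol/L in some runs. ROS: CM-H2DCFDA 10 µmol/L, 30 min, 37 °C, ex 490/em 540 nm.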

[3] = biological target: T1, Nitric oxide synthase 3 (Homo sapiens) (UniProt P29474); assay: Induction of eNOS phosphorylation in FFA-induced oxidatively stress human HepG2 cells by Western blot analysis relative to control; set-up: concentration or dose not given beside the values
T1 sequence (whole entry): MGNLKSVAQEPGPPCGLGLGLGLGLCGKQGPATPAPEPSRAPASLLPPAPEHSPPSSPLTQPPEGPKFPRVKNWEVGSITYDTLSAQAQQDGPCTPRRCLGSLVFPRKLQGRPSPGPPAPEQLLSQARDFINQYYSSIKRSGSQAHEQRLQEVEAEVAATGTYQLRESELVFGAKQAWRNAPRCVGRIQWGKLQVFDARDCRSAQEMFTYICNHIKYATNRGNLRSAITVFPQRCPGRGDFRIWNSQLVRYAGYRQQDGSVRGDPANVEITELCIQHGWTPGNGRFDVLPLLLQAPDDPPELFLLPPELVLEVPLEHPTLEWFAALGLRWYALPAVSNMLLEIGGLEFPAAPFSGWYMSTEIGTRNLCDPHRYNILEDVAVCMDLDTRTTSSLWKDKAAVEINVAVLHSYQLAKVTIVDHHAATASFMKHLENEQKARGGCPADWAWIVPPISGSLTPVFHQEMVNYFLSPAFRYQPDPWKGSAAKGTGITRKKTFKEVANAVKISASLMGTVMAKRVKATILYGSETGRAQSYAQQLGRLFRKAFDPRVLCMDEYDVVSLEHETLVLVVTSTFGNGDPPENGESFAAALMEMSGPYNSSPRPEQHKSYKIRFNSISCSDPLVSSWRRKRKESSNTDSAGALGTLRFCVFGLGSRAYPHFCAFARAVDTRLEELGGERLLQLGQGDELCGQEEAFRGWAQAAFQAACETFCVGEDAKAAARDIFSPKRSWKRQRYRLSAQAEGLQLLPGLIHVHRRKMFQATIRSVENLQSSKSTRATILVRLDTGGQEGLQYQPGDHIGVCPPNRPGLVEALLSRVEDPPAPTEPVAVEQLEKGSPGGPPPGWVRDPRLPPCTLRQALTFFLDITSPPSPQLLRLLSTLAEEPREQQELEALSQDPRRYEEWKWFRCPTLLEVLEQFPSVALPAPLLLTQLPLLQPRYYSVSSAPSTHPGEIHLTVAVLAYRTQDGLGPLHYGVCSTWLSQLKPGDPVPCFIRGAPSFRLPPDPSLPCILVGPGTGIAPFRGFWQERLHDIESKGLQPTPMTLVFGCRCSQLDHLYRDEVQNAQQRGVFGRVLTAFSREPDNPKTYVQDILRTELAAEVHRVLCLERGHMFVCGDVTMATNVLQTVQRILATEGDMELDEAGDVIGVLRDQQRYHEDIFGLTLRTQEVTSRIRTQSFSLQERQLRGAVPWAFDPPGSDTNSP
In short: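 HepG2 stressed with palmitate 100 µmol/L-BSA plus glycomimetics 1 µmol/L. Lysed in RIPA, 30 µg protein by SDS-PAGE onto PVDF. Blocked 1 h in 5% milk/TBS-T; rabbit anti-phospho-eNOS overnight at 4 °C, HRP secondary 1 h at RT, ECL detection. Signal quantified by densitometry.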

[4] = Metabolic stability in rat liver microsomes assessed as intrinsic clearance at 3 uM measured up to 45 mins in presence of NADPH by LC-MS/MS analysis; format: ADME, Microsome; settings: read-out: CLH
In short: (§1)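 Pooled liver microsomes 0.5 mg/mL protein in 0.1 M phosphate pH 7.4 with compound 3 µM (0.25% DMSO), prewarmed at 37 °C. Started with NADPH 1 mM; sampled at 0, 5, 15, 30, 45 min into methanol. Minus-NADPH control at 45 min; single incubations. t½ = 0.693/k; CLint = V×0.693/t½ in µL/min/mg protein.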

[5] = Kinetic solubility of compound in PBS at pH 7.4 incubated for 2 hrs by turbidometric analysis; format: physicochemical; settings: read-out: Kinetic_solubility
In short: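 DMSO solutions diluted 1 in 100 into 0.01 M PBS pH 7.4 (final 1% DMSO) to give 1–100 µM; 7 replicate wells. Incubated 2 h at 37 °C, absorbance read at 620 nm. Solubility estimated as the concentration raising absorbance above vehicle.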

[6] = Chemical stability of compound; format: physicochemical
HepG2 [7] = assay: Antioxidant activity in human HepG2 cells assessed as decrease in FFA-induced ROS production after 24 hrs by ethidium/DAPI based fluorescence assay relative to control; format: functional
In short: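 Cells in serum-free DMEM with 2% fatty-acid-free BSA or palmitate-BSA (100 µmol/L) plus glycomimetics (1 or 10 µmol/L) for 24 h. Then 10 µmol/L dihydroethidium in Hepes-buffered solution for 30 min, DAPI 0.3 µmol/L counterstain. Fluorescence microscopy with constant imaging settings; ROS taken as ethidium/DAPI fluorescence ratio.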

[8] = Metabolic stability in rat liver microsomes assessed as half life at 3 uM measured up to 45 mins in presence of NADPH by LC-MS/MS analysis; format: ADME, Microsome; in short: as §1
HepG2 (Homo sapiens) = assay: Cytotoxicity against HepG2 cells assessed as reduction in cell viability incubated for 72 hrs by MTT assay; settings: hepg2, 72 h
[9] = Metabolic stability in mouse liver microsomes assessed as intrinsic clearance at 3 uM measured up to 45 mins in presence of NADPH by LC-MS/MS analysis; format: ADME, Microsome; settings: read-out: CLH; in short: as §1
[10] = Metabolic stability in mouse liver microsomes assessed as half life at 3 uM measured up to 45 mins in presence of NADPH by LC-MS/MS analysis; format: ADME, Microsome; in short: as §1
HepG2 [11] = assay: Cytotoxicity against human HepG2 cells assessed as reduction in cell viability incubated for 72 hrs by MTT assay; format: cell-based; settings: hepg2, 72 h
In short: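 HepG2 plated 24 h before dosing. Compound at 8 concentrations in triplicate, serially diluted in 0.5% DMSO growth medium, for 72 h. MTT loaded 1 h before end; solubilised in DMSO, read at 570 nm. Significance limits come from vehicle wells. Minimum effective concentration taken from the lowest concentration exceeding significance; AC50 fitted when dose-response is clear.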

[12] = biological target: Voltage-gated inwardly rectifying potassium channel KCNH2 (Homo sapiens, UniProt Q12809); assay: Inhibition of recombinant human ERG expressed in CHO cells at -80 mV holding potential by automated patch clamp method; format: cell-based
In short: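 hERG-CHO cells on automated IonWorks patch clamp at room temperature. Extracellular DPBS pH 7.2, HEPES-buffered intracellular solution, amphotericin B perforation. Compounds typically at 0.008–25 µM (5-fold steps, final DMSO 0.25%), 300 s exposure, 4 replicate wells. Response is post/pre current ×100; IC50 from Hill fit.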

Chain of Voltage-gated inwardly rectifying potassium channel KCNH2 (Q12809 whole entry): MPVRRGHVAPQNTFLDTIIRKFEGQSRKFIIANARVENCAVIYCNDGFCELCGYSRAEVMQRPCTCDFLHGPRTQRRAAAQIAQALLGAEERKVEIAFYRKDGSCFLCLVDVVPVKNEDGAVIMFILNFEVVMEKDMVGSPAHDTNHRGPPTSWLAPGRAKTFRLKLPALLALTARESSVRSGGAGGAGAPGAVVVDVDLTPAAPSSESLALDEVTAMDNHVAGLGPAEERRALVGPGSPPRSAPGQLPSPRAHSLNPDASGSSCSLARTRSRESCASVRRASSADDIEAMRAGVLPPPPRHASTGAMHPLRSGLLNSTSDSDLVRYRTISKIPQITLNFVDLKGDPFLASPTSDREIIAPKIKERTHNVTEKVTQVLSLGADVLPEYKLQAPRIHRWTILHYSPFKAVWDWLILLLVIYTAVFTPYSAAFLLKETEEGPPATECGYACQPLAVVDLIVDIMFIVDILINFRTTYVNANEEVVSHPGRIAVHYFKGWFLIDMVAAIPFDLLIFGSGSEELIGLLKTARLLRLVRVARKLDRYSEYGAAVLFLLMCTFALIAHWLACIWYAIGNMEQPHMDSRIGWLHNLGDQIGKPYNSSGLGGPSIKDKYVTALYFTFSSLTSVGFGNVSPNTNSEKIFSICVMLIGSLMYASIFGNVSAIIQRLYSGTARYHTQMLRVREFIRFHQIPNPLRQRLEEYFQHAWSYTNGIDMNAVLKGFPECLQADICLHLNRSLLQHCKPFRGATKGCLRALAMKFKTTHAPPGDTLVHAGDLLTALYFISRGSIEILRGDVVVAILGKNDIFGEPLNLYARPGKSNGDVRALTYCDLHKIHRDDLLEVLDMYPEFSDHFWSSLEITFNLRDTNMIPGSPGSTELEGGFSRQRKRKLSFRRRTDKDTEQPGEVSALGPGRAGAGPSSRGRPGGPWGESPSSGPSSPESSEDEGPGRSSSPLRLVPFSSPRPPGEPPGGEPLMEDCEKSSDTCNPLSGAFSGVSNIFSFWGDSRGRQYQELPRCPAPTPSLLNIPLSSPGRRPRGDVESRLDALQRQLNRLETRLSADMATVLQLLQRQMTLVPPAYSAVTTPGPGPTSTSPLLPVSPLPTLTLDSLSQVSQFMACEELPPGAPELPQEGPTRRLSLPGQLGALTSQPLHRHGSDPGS

Row | Activity [3] | microsomal CLint at 3 µM [4] | solubility kinetic at 2 h [5] | Stabilty [6] | half-life at 3 µM [8] | microsomal CLint at 3 µM [9] | half-life at 3 µM [10] | SMILES | inhibition (INH) (HepG2 [1]) | Activity (HepG2 [2]) | inhibition (INH) (HepG2 [7]) | Activity (HepG2 (Homo sapiens)) | Activity (HepG2 [11]) | IC50 [12]
1 | 342% | 9.56 µL/min/mg | > 100 µM | Stable | 2.42 h | 0.755 µL/min/mg | 30.7 h | COC(=O)c1cc(OC[C@@H](COS(=O)(=O)[O-])OS(=O)(=O)[O-])ccc1OC[C@H](COS(=O)(=O)[O-])OS(=O)(=O)[O-].[Na+].[Na+].[Na+].[Na+] | 29% | 110% | 28% | Non-Toxic | Non-Toxic | 
2 | 312% |  |  |  |  |  |  | O=C([O-])c1cc(OC[C@H](O)CO)ccc1OC[C@@H](O)CO.[Na+] (mixture of isomers) | 21% | 41% | 23% |  |  | 
3 | 294% |  |  |  |  |  |  | O=C([O-])c1cc(OC[C@@H](O)CO)ccc1OC[C@H](O)CO.[Na+] (mixture of isomers) | 27% | 52% | 19% |  |  | 
4 | 286% |  |  |  |  |  |  | COC(=O)c1cc(OC[C@H](O)CO)ccc1OC[C@@H](O)CO (mixture of isomers) | 26% | 46% | 36% |  |  | 
5 | 613% |  |  | Stable |  |  |  | COC(=O)c1cc(OC[C@H](COS(=O)(=O)[O-])OS(=O)(=O)[O-])ccc1OCCCCOS(=O)(=O)[O-].[Na+].[Na+].[Na+] | 31% | 52% | 23% | Non-Toxic | Non-Toxic | 
6 | 397% |  |  | Stable |  |  |  | COC(=O)c1cc(OC[C@@H](COS(=O)(=O)[O-])OS(=O)(=O)[O-])ccc1OCCCCOS(=O)(=O)[O-].[Na+].[Na+].[Na+] | 27% | 63% | 39% | Non-Toxic | Non-Toxic | 
7 | 318% | 0.649 µL/min/mg | > 100 µM | Stable | 35.7 h | 2.88 µL/min/mg | 8.03 h | COC(=O)c1cc(OC[C@H](COS(=O)(=O)[O-])OS(=O)(=O)[O-])ccc1OC[C@@H](COS(=O)(=O)[O-])OS(=O)(=O)[O-].[Na+].[Na+].[Na+].[Na+] | 31% | 62% | 29% | Non-Toxic | Non-Toxic | > 25 µM
